Laboratory results as given in paper PMC7043261 (Pharmacology Research & Perspectives, 2020).

Legend:
[1] = system: formalin‐induced pain responses in rats; settings: ref 34 (Maione et al (2007)); cited from earlier work
[2] = system: motor coordination; settings: ref 17 (Watabiki et al (2017)); cited from earlier work
[3] = system: CFA‐induced mechanical allodynia in rats; test: CFA‐induced inflammatory pain; assay type: in vivo; settings: rat, 1 and 4 hours after administration
Summary of the method: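 Male Sprague‐Dawley rats received 50% CFA intraplantar (0.1 mL, right hind paw). PWT was measured 5 days later by von Frey up‐down method. The test compound (0.5% HPMC suspension) was dosed orally 1 h before PWT. Naproxen (0.5% methylcellulose) was dosed orally 4 h before PWT. Dosing volume 10 mL/kg. n=9, mean ± SEM; Steel's or Wilcoxon test.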

[4] = system: CFA‐induced mechanical allodynia in rats; settings: cited from earlier work; for mechanical allodynia on CFA‐induced inflammatory pain: rats
[5] = system: catalepsy; settings: ref 13 (Ahn et al (2011)); cited from earlier work
[6] = system: AEA concentrations in rat brain; test: AEA concentrations in rat brain; assay type: in vivo
[7] = system: formalin‐induced pain responses in rats; test: Formalin test; assay type: in vivo; settings: rat; for formalin‐induced pain responses, late phase: 10 to 45 minutes; for formalin‐induced pain responses, early phase: 0 to 10 minutes
Summary of the method: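 Male Wistar rats received oral dosing 1 h before injection: test compound in 0.5% HPMC or pregabalin in saline, 10 mL/kg. Then 0.5% formalin (50 µL) was injected into the left hind‐paw plantar surface. Flinching, licking and biting time was scored manually over 45 min: early phase 0–10 min, late phase 10–45 min. n=6, mean ± SEM; Dunnett's or Student's t‐test.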

[8] = Pharmacokinetic study in rats; assay type: in vivo; settings: male, Sprague-Dawley, rat, plasma
Summary of the method: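 Male Sprague‐Dawley rats. IV dose: 1 mg/kg in 40% dimethylacetamide/40% PEG400/20% water (1 mL/kg). Oral doses: 0.3, 1, 3 mg/kg as 0.5% HPMC suspension. Serial plasma was obtained by centrifugation (2,150g, 15 min, 4°C), extracted with ethyl acetate by supported‐liquid extraction, and reconstituted in 45% acetonitrile/55% 10 mmol/L ammonium acetate. Analysis by LC‐MS/MS; noncompartmental parameters.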

[9] = system: catalepsy in rats; test: Catalepsy; assay type: in vivo; settings: rat, cut‐off 90 s
[10] = target: 5-HT2B (h) (Homo sapiens, UniProt P41595); test: Cerep BioPrint profiling and follow-up IC50; assay type: binding
[11] = target: T1, human FAAH (Homo sapiens, UniProt O00519); test: FAAH inhibition, human microsomes; assay type: biochemical
T1 sequence (O00519 1-579): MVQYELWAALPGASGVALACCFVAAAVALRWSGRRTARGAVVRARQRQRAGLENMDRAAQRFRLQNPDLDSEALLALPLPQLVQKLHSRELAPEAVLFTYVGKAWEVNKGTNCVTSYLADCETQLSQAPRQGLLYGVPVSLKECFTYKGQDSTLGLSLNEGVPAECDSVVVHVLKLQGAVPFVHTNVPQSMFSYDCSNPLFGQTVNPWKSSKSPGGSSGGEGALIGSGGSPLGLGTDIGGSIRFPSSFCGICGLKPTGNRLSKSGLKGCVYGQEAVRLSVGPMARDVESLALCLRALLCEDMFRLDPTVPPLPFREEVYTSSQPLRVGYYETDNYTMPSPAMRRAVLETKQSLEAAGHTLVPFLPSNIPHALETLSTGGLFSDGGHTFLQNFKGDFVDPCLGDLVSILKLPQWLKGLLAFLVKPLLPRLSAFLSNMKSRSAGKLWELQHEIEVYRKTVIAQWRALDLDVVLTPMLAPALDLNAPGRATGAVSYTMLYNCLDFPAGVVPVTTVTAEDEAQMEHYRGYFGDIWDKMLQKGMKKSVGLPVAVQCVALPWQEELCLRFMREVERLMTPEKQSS

[12] = target: T2, human monoacylglycerol lipase (MAGL) (Homo sapiens, UniProt Q99685); test: MAGL inhibitor screening assay kit; assay type: biochemical; settings: 30 μmol/L
T2 sequence (Q99685 1-303): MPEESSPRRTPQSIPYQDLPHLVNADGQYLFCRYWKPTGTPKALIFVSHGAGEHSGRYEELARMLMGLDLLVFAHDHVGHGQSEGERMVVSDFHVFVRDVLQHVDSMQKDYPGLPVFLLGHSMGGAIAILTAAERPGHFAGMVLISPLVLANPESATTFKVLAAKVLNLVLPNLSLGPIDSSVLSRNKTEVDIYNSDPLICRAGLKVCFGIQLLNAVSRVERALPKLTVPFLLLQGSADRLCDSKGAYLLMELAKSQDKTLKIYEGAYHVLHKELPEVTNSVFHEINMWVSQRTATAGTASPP

[13] = target: T3, rat FAAH (Rattus norvegicus, UniProt P97612); test: FAAH inhibition, rat brain microsomes, AAMCA fluorescence, IC50; assay type: biochemical
T3 sequence (P97612 1-579): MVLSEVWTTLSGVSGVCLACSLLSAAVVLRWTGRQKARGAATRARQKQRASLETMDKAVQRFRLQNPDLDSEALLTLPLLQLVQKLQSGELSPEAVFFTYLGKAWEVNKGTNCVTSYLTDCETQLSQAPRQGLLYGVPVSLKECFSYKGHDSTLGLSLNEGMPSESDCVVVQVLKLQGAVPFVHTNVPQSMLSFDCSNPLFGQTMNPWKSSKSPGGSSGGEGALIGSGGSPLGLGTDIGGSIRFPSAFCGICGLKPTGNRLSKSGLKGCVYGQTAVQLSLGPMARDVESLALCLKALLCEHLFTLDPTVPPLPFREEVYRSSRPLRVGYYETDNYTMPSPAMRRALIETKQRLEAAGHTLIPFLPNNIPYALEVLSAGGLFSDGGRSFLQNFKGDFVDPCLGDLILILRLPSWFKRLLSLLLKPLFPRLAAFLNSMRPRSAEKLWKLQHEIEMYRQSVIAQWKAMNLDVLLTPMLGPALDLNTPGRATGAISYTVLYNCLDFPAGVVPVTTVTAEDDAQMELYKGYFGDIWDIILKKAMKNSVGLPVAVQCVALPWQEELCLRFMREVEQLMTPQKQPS

[14] = target: PAF (h) (Homo sapiens, UniProt P25105); test: Cerep BioPrint profiling and follow-up IC50; assay type: binding
[15] = system: CCI‐induced mechanical allodynia in rats; test: CCI‐induced neuropathic pain; assay type: in vivo; settings: rat, 4 hours
Summary of the method: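 Male Sprague‐Dawley rats. Under anesthesia, the left sciatic nerve was loosely tied with four ligatures at 1 mm intervals; in shams the right nerve was exposed but not ligated. On day 14 after surgery, the test compound (0.5% HPMC suspension) or pregabalin (saline) was given orally at 10 mL/kg 4 h before PWT. PWT was measured by von Frey up‐down method. n=8, mean ± SEM; Steel's or Wilcoxon test.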

[16] = system: motor coordination in rats; test: Motor coordination; assay type: in vivo; settings: rat, p.o., cut‐off 200 s
Summary of the method: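 Male Sprague‐Dawley rats were trained at 20 rpm on 2 consecutive days, up to five trials, until they walked ≥200 s. They were retrained in two sessions on test day; rats reaching the criterion once were used. Time on the rod (cut‐off 200 s) was recorded 1 h after the oral test compound or 2 h after pregabalin. n=10, mean ± SEM; Steel's test.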

[17] = system: partial sciatic nerve ligation‐induced mechanical allodynia; settings: rats; cited from earlier work
[18] = system: spinal nerve ligation‐induced mechanical allodynia; settings: rats; single systemic administration; cited from earlier work
[19] = 30 mg/kg p.o. 1 hour before formalin

Chain of 5-HT2B (h) (P41595 whole entry): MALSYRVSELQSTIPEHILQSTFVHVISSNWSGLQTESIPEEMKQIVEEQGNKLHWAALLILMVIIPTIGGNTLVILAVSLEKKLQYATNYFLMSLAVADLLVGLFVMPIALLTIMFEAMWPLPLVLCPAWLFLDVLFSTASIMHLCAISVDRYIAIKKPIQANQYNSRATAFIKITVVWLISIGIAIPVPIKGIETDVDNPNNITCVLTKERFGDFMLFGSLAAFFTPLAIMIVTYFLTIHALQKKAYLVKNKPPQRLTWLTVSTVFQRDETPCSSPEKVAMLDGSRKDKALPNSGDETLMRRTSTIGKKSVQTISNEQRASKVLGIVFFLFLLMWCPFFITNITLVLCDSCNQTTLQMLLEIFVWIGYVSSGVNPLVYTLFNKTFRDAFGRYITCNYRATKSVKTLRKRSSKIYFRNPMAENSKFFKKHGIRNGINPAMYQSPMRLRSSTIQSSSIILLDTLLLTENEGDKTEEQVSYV
Chain of PAF (h) (P25105 whole entry): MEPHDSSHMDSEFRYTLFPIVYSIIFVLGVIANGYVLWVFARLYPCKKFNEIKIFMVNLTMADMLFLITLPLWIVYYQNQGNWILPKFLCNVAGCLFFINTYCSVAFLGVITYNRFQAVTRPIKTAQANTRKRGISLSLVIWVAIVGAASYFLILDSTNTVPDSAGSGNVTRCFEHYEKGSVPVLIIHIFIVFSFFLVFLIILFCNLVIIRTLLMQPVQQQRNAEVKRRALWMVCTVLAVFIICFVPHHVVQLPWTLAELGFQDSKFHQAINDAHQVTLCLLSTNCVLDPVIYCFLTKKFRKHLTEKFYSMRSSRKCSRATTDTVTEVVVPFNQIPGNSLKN

CCCCC/C=C\C/C=C\C/C=C\C/C=C\CCCC(=O)NCCc1c[nH]c2ccc(O)cc12 [AA‐5‐HT, N‐arachidonoyl‐serotonin]
formalin‐induced pain responses [1]: significantly decreased formalin‐induced pain responses only in the late phase

O=C(Nc1ccccc1)C1CCN(C(=O)Oc2cccnc2)CC1 [ASP8477, 3‐pyridyl 4‐(phenylcarbamoyl)piperidine‐1‐carboxylate]
effect on motor coordination [2]: did not affect motor coordination up to 30 mg/kg

COc1ccc2cc([C@H](C)C(=O)O)ccc2c1 [Naproxen, (S)‐(+)‐6‐methoxy‐α‐methyl‐2‐naphthaleneacetic acid, reference compound]
mechanical allodynia (PWT), CFA‐induced inflammatory pain ([3]; 15 mg/kg p.o.): significantly suppressed

O=C(Nc1cccnc1)N1CCC(Cc2cccc(Oc3ccc(C(F)(F)F)cn3)c2)CC1 [PF‐3845, N‐3‐pyridinyl‐4‐[[3‐[[5‐(trifluoromethyl)‐2‐pyridinyl]oxy]phenyl]methyl]‐1‐piperidinecarboxamide]
mechanical allodynia on CFA‐induced inflammatory pain [4]: improved mechanical allodynia

O=C(Nc1cccnn1)N1CCC(=Cc2cccc(Oc3ccc(C(F)(F)F)cn3)c2)CC1 [PF‐04457845, N‐pyridazin‐3‐yl‐4‐(3‐{[5‐(trifluoromethyl)pyridin‐2‐yl]oxy}benzylidene)piperidine‐1‐carboxamide]
mechanical allodynia on CFA‐induced inflammatory pain [4]: improved mechanical allodynia
minimum effective dose in CFA‐induced inflammatory pain ([4]; ref 13 (Ahn et al (2011))): 0.1 mg/kg
effects on catalepsy [5]: no effects on catalepsy up to 100‐fold higher dose

O=C(Nc1cccnn1)N1CCN([C@@H]2CCOc3cc(C(F)(F)F)ccc32)CC1 [PKM‐833, (R)‐N‐(pyridazin‐3‐yl)‐4‐(7‐(trifluoromethyl)chroman‐4‐yl)piperazine‐1‐carboxamide]
AEA concentrations in rat brain, time course ([6]; 1 mg/kg p.o., 1 to 48 hours before decapitation): significantly elevated for 8 hours but not at 24 and 48 hours
AEA concentrations in rat brain, dose dependence ([6]; 0.3‐3 mg/kg p.o., 1 hour before decapitation): significant effects at doses of 1 and 3 mg/kg
formalin‐induced pain responses, late phase ([7]; 3 mg/kg p.o. 1 hour before formalin): significantly reduced
formalin‐induced pain responses, early phase ([7]; 0.3‐3 mg/kg p.o. 1 hour before formalin): Neither PKM‐833 nor pregabalin changed
half-life ([8]; iv, 1 mg/kg): 5.8 h
bioavailability ([8]; po): 41 to 91%
Duration (s), catalepsy ([9]; 10 mg/kg, p.o., 1 h): 0.5 ± 0.1 s
Duration (s), catalepsy ([9]; 10 mg/kg, p.o., 4 h): 3.7 ± 1.9 s
Duration (s), catalepsy ([9]; 30 mg/kg, p.o., 1 h): 0.8 ± 0.2 s
Duration (s), catalepsy ([9]; 30 mg/kg, p.o., 4 h): 1.0 ± 0.3 s
IC50 [10]: 6400 nM
IC50 [11]: 8.8 ± 3 nM
selectivity against other molecular targets ([11]; FAAH versus 137 other molecular targets): more than 200 fold
inhibition of human MAGL [12]: did not inhibit
IC50 [13]: 10 ± 3 nM
IC50 [14]: 2300 nM
mechanical allodynia (PWT), CCI‐induced neuropathic pain ([15]; PKM‐833 30 mg/kg p.o. (3‐30 mg/kg tested)): did not attenuate
mechanical allodynia (PWT), CFA‐induced inflammatory pain ([3]; 0.3 to 3 mg/kg p.o.): significantly suppressed
Duration (s) on rotarod ([16]; 10 mg/kg, 1 h): 200 ± 0 s
Duration (s) on rotarod ([16]; 30 mg/kg, 1 h): 195 ± 6 s

CC(C)C[C@H](CN)CC(=O)O [Pregabalin, 3(S)‐(aminomethyl)‐5‐methylhexanoic acid, reference compound]
formalin‐induced pain responses, early phase [7, 19]: Neither PKM‐833 nor pregabalin changed
formalin‐induced pain responses, late phase [7, 19]: significantly reduced
mechanical allodynia (PWT), CCI‐induced neuropathic pain ([15]; pregabalin 30 mg/kg p.o.): significantly antagonized
Duration (s) on rotarod ([16]; 10 mg/kg, 2 h): 199 ± 1 s
Duration (s) on rotarod ([16]; 30 mg/kg, 2 h): 167 ± 14 s

NC(=O)c1cccc(-c2cccc(OC(=O)NC3CCCCC3)c2)c1 [URB597, (3'‐(aminocarbonyl)[1,1'‐biphenyl]‐3‐yl)‐cyclohexylcarbamate]
partial sciatic nerve ligation‐induced mechanical allodynia [17]: had no improvement
spinal nerve ligation‐induced mechanical allodynia [18]: improved

CS(=O)(=O)O.Cc1c(C(=O)c2cccc3ccccc23)c2cccc3c2n1[C@H](CN1CCOCC1)CO3 [WIN 55,212‐2, (R)‐(+)‐(2,3; dihydro‐5‐methyl‐3‐(4‐morpholinylmethyl)pyrrolo[1.2.3‐de]‐1,4‐benzoxazin‐6‐yl)‐1‐naphthalenylmethanone mesylate, reference compound]
Duration (s), catalepsy ([9]; 3 mg/kg, s.c., 1 h): 13 ± 2 s
Duration (s), catalepsy ([9]; 3 mg/kg, s.c., 4 h): 77 ± 7 s
